How the values were obtained:
[1] = system: HT-29; assay: Cytotoxicity against human HT-29 cells assessed as growth inhibition measured after 72 hrs by MTT assay; assay type: functional; conditions: HT-29, 72 h
Outline: (§1)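 Cells in log phase were seeded in duplicate at 2500–4000 cells/well in supplemented DMEM (37 °C, 5% CO2). Drug from a 40 mM DMSO stock was added on day 0, 24 h post-plating. Read-out was MTT absorbance at 540 nm after 72 h.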

[2] = Cytotoxicity against human SJ-G2 cells assessed as growth inhibition measured after 72 hrs by MTT assay; assay type: functional; conditions: SJ-G2, 72 h; outline: as §1
[3] = Cytotoxicity against human BE(2)-C cells assessed as growth inhibition measured after 72 hrs by MTT assay; assay type: functional; outline: as §1
[4] = Cytotoxicity against human MIA cells assessed as growth inhibition measured after 72 hrs by MTT assay; assay type: functional; outline: as §1
[5] = Cytotoxicity against mouse SMA cells assessed as growth inhibition measured after 72 hrs by MTT assay
[6] = system: A2780; assay: Cytotoxicity against human A2780 cells assessed as growth inhibition measured after 72 hrs by MTT assay; assay type: functional; conditions: A2780, 72 h; outline: as §1
[7] = Cytotoxicity against human H460 cells assessed as growth inhibition measured after 72 hrs by MTT assay; assay type: functional; conditions: NCI-H460, 72 h; outline: as §1
[8] = system: MCF7; assay: Cytotoxicity against human MCF7 cells assessed as growth inhibition measured after 72 hrs by MTT assay; assay type: functional; conditions: MCF7, 72 h; outline: as §1
[9] = system: A-431; assay: Cytotoxicity against human A431 cells assessed as growth inhibition measured after 72 hrs by MTT assay; assay type: functional; conditions: A-431, 72 h; outline: as §1
[10] = system: DU-145; assay: Cytotoxicity against human DU145 cells assessed as growth inhibition measured after 72 hrs by MTT assay; assay type: functional; conditions: DU-145, 72 h; outline: as §1
[11] = system: SW480; assay: Cytotoxicity against human SW480 cells assessed as growth inhibition measured after 72 hrs by MTT assay; assay type: functional; conditions: SW480, 72 h; outline: as §1

Compound: N#C/C(=C\c1ccco1)C(=O)NCc1ccc(Cl)c(Cl)c1
- GI50 [1]: 20 µM
- GI50 [2]: > 50 µM
- GI50 [3]: > 50 µM
- GI50 [4]: > 50 µM
- GI50 [5]: 38 µM
- GI50 [6]: > 50 µM
- GI50 [7]: > 50 µM
- GI50 [8]: 20 µM
- GI50 [9]: > 50 µM
- GI50 [10]: 24 µM
- GI50 [11]: > 50 µM

Compound: N#C/C(=C\c1ccc[nH]1)C(=O)NCc1ccc(Cl)c(Cl)c1
- GI50 [1]: 85 µM
- GI50 [2]: > 50 µM
- GI50 [3]: 43 µM
- GI50 [4]: > 50 µM
- GI50 [5]: > 50 µM
- GI50 [6]: > 50 µM
- GI50 [7]: > 50 µM
- GI50 [8]: 6 µM
- GI50 [9]: > 50 µM
- GI50 [10]: > 50 µM
- GI50 [11]: > 50 µM

Compound: COc1ccc(CNC(=O)/C(C#N)=C/c2ccc(Cl)cc2)cc1
- GI50 [1]: 7 µM
- GI50 [2]: 11 µM
- GI50 [3]: 12 µM
- GI50 [4]: 16 µM
- GI50 [5]: 17 µM
- GI50 [6]: 7 µM
- GI50 [7]: 14 µM
- GI50 [8]: 11 µM
- GI50 [9]: 6 µM
- GI50 [10]: 7 µM
- GI50 [11]: 10 µM

Compound: COc1ccc(CNC(=O)/C(C#N)=C/c2cc(Br)co2)cc1
- GI50 [1]: 36 µM
- GI50 [2]: 23 µM
- GI50 [3]: 36 µM
- GI50 [4]: 65 µM
- GI50 [5]: > 100 µM
- GI50 [6]: 28 µM
- GI50 [7]: > 100 µM
- GI50 [8]: 20 µM
- GI50 [9]: 14 µM
- GI50 [10]: 61 µM
- GI50 [11]: > 100 µM

Compound: N#C/C(=C\c1ccccc1)C(=O)NCc1ccc(Cl)c(Cl)c1
- GI50 [1]: 70 µM
- GI50 [2]: 43 µM
- GI50 [3]: 32 µM
- GI50 [4]: 47 µM
- GI50 [5]: 43 µM
- GI50 [6]: 49 µM
- GI50 [7]: 61 µM
- GI50 [8]: 29 µM
- GI50 [9]: 43 µM
- GI50 [10]: 71 µM
- GI50 [11]: 49 µM

Compound: COc1ccc(CNC(=O)/C(C#N)=C/c2ccoc2)cc1
- GI50 [1]: 6 µM
- GI50 [2]: 8 µM
- GI50 [3]: 7 µM
- GI50 [4]: 8 µM
- GI50 [5]: 7 µM
- GI50 [6]: 6 µM
- GI50 [7]: 8 µM
- GI50 [8]: 7 µM
- GI50 [9]: 5 µM
- GI50 [10]: 7 µM
- GI50 [11]: 8 µM

Compound: N#C/C(=C\c1cccc2ccccc12)C(=O)NCc1ccc(Cl)c(Cl)c1
- GI50 [1]: 7 µM
- GI50 [2]: 13 µM
- GI50 [3]: 7 µM
- GI50 [4]: 8 µM
- GI50 [5]: 7 µM
- GI50 [6]: 7 µM
- GI50 [7]: 7 µM
- GI50 [8]: 8 µM
- GI50 [9]: 8 µM
- GI50 [10]: 12 µM
- GI50 [11]: 11 µM

Compound: N#C/C(=C\c1c[nH]c2ccccc12)C(=O)c1c[nH]c2ccccc12
- GI50 [1]: 6 µM
- GI50 [2]: 13 µM
- GI50 [3]: 12 µM
- GI50 [4]: 14 µM
- GI50 [5]: 15 µM
- GI50 [6]: 9.3 µM
- GI50 [7]: 7.6 µM
- GI50 [8]: 11 µM
- GI50 [9]: 7.6 µM
- GI50 [10]: 17 µM
- GI50 [11]: 8.3 µM

Compound: COc1ccc(CNC(=O)/C(C#N)=C/c2cccc3ccccc23)cc1
- GI50 [1]: 13 µM
- GI50 [2]: 15 µM
- GI50 [3]: 14 µM
- GI50 [4]: 15 µM
- GI50 [5]: 15 µM
- GI50 [6]: 16 µM
- GI50 [7]: 15 µM
- GI50 [8]: 16 µM
- GI50 [9]: 15 µM
- GI50 [10]: 16 µM
- GI50 [11]: 14 µM

Compound: COc1ccc(CNC(=O)/C(C#N)=C/c2ccc(Cl)o2)cc1
- GI50 [1]: 9 µM
- GI50 [2]: 13 µM
- GI50 [3]: 11 µM
- GI50 [4]: 15 µM
- GI50 [5]: 14 µM
- GI50 [6]: 9 µM
- GI50 [7]: 15 µM
- GI50 [8]: 9 µM
- GI50 [9]: 9 µM
- GI50 [10]: 12 µM
- GI50 [11]: 13 µM

Compound: N#C/C(=C\c1ccc(Cl)cc1)C(=O)NCc1ccc(Cl)c(Cl)c1
- GI50 [1]: 33 µM
- GI50 [2]: 30 µM
- GI50 [3]: 31 µM
- GI50 [4]: 31 µM
- GI50 [5]: 33 µM
- GI50 [6]: 32 µM
- GI50 [7]: 33 µM
- GI50 [8]: 21 µM
- GI50 [9]: 30 µM
- GI50 [10]: 30 µM
- GI50 [11]: 30 µM

Compound: COc1ccc(CNC(=O)/C(C#N)=C/c2ccc[nH]2)cc1
- GI50 [1]: > 50 µM
- GI50 [2]: > 50 µM
- GI50 [3]: 47 µM
- GI50 [4]: > 50 µM
- GI50 [5]: > 50 µM
- GI50 [6]: > 50 µM
- GI50 [7]: > 50 µM
- GI50 [8]: 34 µM
- GI50 [9]: > 50 µM
- GI50 [10]: > 50 µM
- GI50 [11]: > 50 µM

Compound: COc1ccc(CNC(=O)/C(C#N)=C/c2ccc(Br)o2)cc1
- GI50 [1]: 10 µM
- GI50 [2]: 13 µM
- GI50 [3]: 13 µM
- GI50 [4]: 16 µM
- GI50 [5]: 14 µM
- GI50 [6]: 12 µM
- GI50 [7]: 16 µM
- GI50 [8]: 11 µM
- GI50 [9]: 9 µM
- GI50 [10]: 12 µM
- GI50 [11]: 14 µM

Compound: N#C/C(=C\c1ccc([N+](=O)[O-])cc1)C(=O)c1c[nH]c2ccccc12
- GI50 [1]: 41 µM
- GI50 [2]: 37 µM
- GI50 [3]: 40 µM
- GI50 [4]: 46 µM
- GI50 [5]: 60 µM
- GI50 [6]: 48 µM
- GI50 [7]: 47 µM
- GI50 [8]: 35 µM
- GI50 [9]: 46 µM
- GI50 [10]: 59 µM
- GI50 [11]: 42 µM

Compound: N#C/C(=C\c1c(F)c(F)c(F)c(F)c1F)C(=O)c1c[nH]c2ccccc12
- GI50 [1]: 18 µM
- GI50 [2]: 14 µM
- GI50 [3]: 10 µM
- GI50 [4]: 21 µM
- GI50 [5]: 20 µM
- GI50 [6]: 11 µM
- GI50 [7]: 35 µM
- GI50 [8]: 13 µM
- GI50 [9]: 19 µM
- GI50 [10]: 30 µM
- GI50 [11]: 18 µM

Compound: N#C/C(=C\c1ccc2ccccc2c1)C(=O)NCc1ccc(Cl)c(Cl)c1
- GI50 [1]: 44 µM
- GI50 [2]: 49 µM
- GI50 [3]: 40 µM
- GI50 [4]: 44 µM
- GI50 [5]: 64 µM
- GI50 [6]: 44 µM
- GI50 [7]: > 100 µM
- GI50 [8]: 29 µM
- GI50 [9]: 50 µM
- GI50 [10]: 77 µM
- GI50 [11]: 50 µM

Compound: COc1ccc(CNC(=O)/C(C#N)=C/c2ccco2)cc1
- GI50 [1]: 22 µM
- GI50 [2]: 31 µM
- GI50 [3]: 24 µM
- GI50 [4]: 34 µM
- GI50 [5]: 33 µM
- GI50 [6]: 24 µM
- GI50 [7]: 32 µM
- GI50 [8]: 27 µM
- GI50 [9]: 16 µM
- GI50 [10]: 29 µM
- GI50 [11]: 31 µM

Compound: COc1ccc(CNC(=O)/C(C#N)=C/c2ccccc2)cc1
- GI50 [1]: 9 µM
- GI50 [2]: 17 µM
- GI50 [3]: 15 µM
- GI50 [4]: 24 µM
- GI50 [5]: 16 µM
- GI50 [6]: 9 µM
- GI50 [7]: 18 µM
- GI50 [8]: 18 µM
- GI50 [9]: 9 µM
- GI50 [10]: 13 µM
- GI50 [11]: 14 µM

Compound: COc1ccc(CNC(=O)/C(C#N)=C/c2ccc(C)cc2)cc1
- GI50 [1]: 36 µM
- GI50 [2]: 39 µM
- GI50 [3]: 35 µM
- GI50 [4]: 38 µM
- GI50 [5]: 42 µM
- GI50 [6]: 33 µM
- GI50 [7]: 41 µM
- GI50 [8]: 36 µM
- GI50 [9]: 26 µM
- GI50 [10]: 34 µM
- GI50 [11]: 34 µM

Compound: COc1ccc(CNC(=O)/C(C#N)=C/c2ccc3ccccc3c2)cc1
- GI50 [1]: 54 µM
- GI50 [2]: 40 µM
- GI50 [3]: 42 µM
- GI50 [4]: 49 µM
- GI50 [5]: 43 µM
- GI50 [6]: 40 µM
- GI50 [7]: > 100 µM
- GI50 [8]: 33 µM
- GI50 [9]: 37 µM
- GI50 [10]: 80 µM
- GI50 [11]: 41 µM

Compound: COc1ccc(CNC(=O)/C(C#N)=C/c2ccc(-c3ccccc3)o2)cc1
- GI50 [1]: 56 µM
- GI50 [2]: > 100 µM
- GI50 [3]: > 100 µM
- GI50 [4]: > 100 µM
- GI50 [5]: > 100 µM
- GI50 [6]: > 100 µM
- GI50 [7]: > 100 µM
- GI50 [8]: 3 µM
- GI50 [9]: > 100 µM
- GI50 [10]: > 100 µM
- GI50 [11]: > 100 µM

Compound: COc1ccc(/C=C(\C#N)C(=O)NCc2ccc(Cl)c(Cl)c2)cc1
- GI50 [1]: > 100 µM
- GI50 [2]: > 100 µM
- GI50 [3]: 93 µM
- GI50 [4]: 79 µM
- GI50 [5]: > 100 µM
- GI50 [6]: 86 µM
- GI50 [7]: > 100 µM
- GI50 [8]: 45 µM
- GI50 [9]: 90 µM
- GI50 [10]: 70 µM
- GI50 [11]: 95 µM

Compound: COc1ccc(CNC(=O)/C(C#N)=C/c2ccc(C)o2)cc1
- GI50 [1]: 92 µM
- GI50 [2]: 75 µM
- GI50 [3]: 21 µM
- GI50 [4]: 51 µM
- GI50 [5]: 69 µM
- GI50 [6]: 60 µM
- GI50 [7]: > 100 µM
- GI50 [8]: 21 µM
- GI50 [9]: 58 µM
- GI50 [10]: 39 µM
- GI50 [11]: 29 µM

Compound: N#C/C(=C\c1c(F)c(F)c(F)c(F)c1F)C(=O)c1ccc[nH]1
- GI50 [1]: 224 µM
- GI50 [2]: 23 µM
- GI50 [3]: 14 µM
- GI50 [4]: 25 µM
- GI50 [5]: > 100 µM
- GI50 [6]: 64 µM
- GI50 [7]: 31 µM
- GI50 [8]: 23 µM
- GI50 [9]: 64 µM
- GI50 [10]: > 100 µM
- GI50 [11]: > 100 µM

— ChEMBL document CHEMBL2331240, “Focused library development of 2-phenylacrylamides as broad spectrum cytotoxic agents” (2013)
